Tested on: Fibroblast
Experiment: Multiplex assay against human fibroblast
Assay type: toxicity, cell-based
Outline: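 Phenotypes for tubulin, mitochondrial mass and membrane permeability are expressed as per cents of healthy-nucleus cells. Cells were stained live at seeding with Hoechst33342, BioTracker Green Microtubule Cytoskeleton Dye, MitoTracker Red and Annexin V Alexa Fluor 680, then imaged after compound addition on a CQ1 microscope at 37°C and 5% CO2. Machine-learning gating in CellPathfinder separated Hoechst high-intensity objects from normal cells, divided normal cells by nuclear state (healthy, pyknosed, fragmented) and divided pyknosed cells into mitotic or apoptotic.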

[1] = 12 h, 1 µM, compound concentration 1 uM, replicate 1
[2] = 12 h, 1 µM, compound concentration 1 uM, replicate 2
[3] = 12 h, 10 µM, compound concentration 10 uM, replicate 1
[4] = 12 h, 10 µM, compound concentration 10 uM, replicate 2
[5] = 24 h, 1 µM, compound concentration 1 uM, replicate 1
[6] = 24 h, 1 µM, compound concentration 1 uM, replicate 2
[7] = 24 h, 10 µM, compound concentration 10 uM, replicate 1
[8] = 24 h, 10 µM, compound concentration 10 uM, replicate 2
[9] = 48 h, 1 µM, compound concentration 1 uM, replicate 1
[10] = 48 h, 1 µM, compound concentration 1 uM, replicate 2
[11] = 48 h, 10 µM, compound concentration 10 uM, replicate 1
[12] = 48 h, 10 µM, compound concentration 10 uM, replicate 2

Cl.O=c1c2cccn2c2ccccc2n1CCCN1CCC(c2ccc(Cl)cc2)CC1
Population Apoptotic (%) [1]: 68%
Population Fragmented Nuclei (%) [1]: 21%
Population Healthy Nuclei (%) [1]: 61%
Population Hoechst High Intensity Objects (%) [1]: 12%
Population Membrane Permeable-Phenotype (%) [1]: 10%
Population Mitochondria Different-Phenotype (%) [1]: 15%
Population Mitotic Cells (%) [1]: 31%
Population Normal (%) [1]: 87%
Population Pyknosed Nuclei (%) [1]: 17%
Population Tubulin-Different-Phenotype (%) [1]: 40%
Total Cell Count [1]: 123
Population Apoptotic (%) [2]: 60%
Population Fragmented Nuclei (%) [2]: 16%
Population Healthy Nuclei (%) [2]: 73%
Population Hoechst High Intensity Objects (%) [2]: 8%
Population Membrane Permeable-Phenotype (%) [2]: 0%
Population Mitochondria Different-Phenotype (%) [2]: 56%
Population Mitotic Cells (%) [2]: 40%
Population Normal (%) [2]: 91%
Population Pyknosed Nuclei (%) [2]: 9%
Population Tubulin-Different-Phenotype (%) [2]: 30%
Total Cell Count [2]: 119
Population Apoptotic (%) [3]: 48%
Population Fragmented Nuclei (%) [3]: 28%
Population Healthy Nuclei (%) [3]: 42%
Population Hoechst High Intensity Objects (%) [3]: 30%
Population Membrane Permeable-Phenotype (%) [3]: 5%
Population Mitochondria Different-Phenotype (%) [3]: 52%
Population Mitotic Cells (%) [3]: 51%
Population Normal (%) [3]: 69%
Population Pyknosed Nuclei (%) [3]: 28%
Population Tubulin-Different-Phenotype (%) [3]: 84%
Total Cell Count [3]: 175
Population Apoptotic (%) [4]: 78%
Population Fragmented Nuclei (%) [4]: 21%
Population Healthy Nuclei (%) [4]: 57%
Population Hoechst High Intensity Objects (%) [4]: 11%
Population Membrane Permeable-Phenotype (%) [4]: 74%
Population Mitochondria Different-Phenotype (%) [4]: 98%
Population Mitotic Cells (%) [4]: 21%
Population Normal (%) [4]: 89%
Population Pyknosed Nuclei (%) [4]: 21%
Population Tubulin-Different-Phenotype (%) [4]: 98%
Total Cell Count [4]: 58
Population Apoptotic (%) [5]: 48%
Population Fragmented Nuclei (%) [5]: 28%
Population Healthy Nuclei (%) [5]: 44%
Population Hoechst High Intensity Objects (%) [5]: 11%
Population Membrane Permeable-Phenotype (%) [5]: 12%
Population Mitochondria Different-Phenotype (%) [5]: 10%
Population Mitotic Cells (%) [5]: 51%
Population Normal (%) [5]: 88%
Population Pyknosed Nuclei (%) [5]: 27%
Population Tubulin-Different-Phenotype (%) [5]: 45%
Total Cell Count [5]: 121
Population Apoptotic (%) [6]: 25%
Population Fragmented Nuclei (%) [6]: 16%
Population Healthy Nuclei (%) [6]: 70%
Population Hoechst High Intensity Objects (%) [6]: 7%
Population Membrane Permeable-Phenotype (%) [6]: 2%
Population Mitochondria Different-Phenotype (%) [6]: 38%
Population Mitotic Cells (%) [6]: 75%
Population Normal (%) [6]: 92%
Population Pyknosed Nuclei (%) [6]: 13%
Population Tubulin-Different-Phenotype (%) [6]: 19%
Total Cell Count [6]: 147
Population Apoptotic (%) [7]: 67%
Population Fragmented Nuclei (%) [7]: 21%
Population Healthy Nuclei (%) [7]: 49%
Population Hoechst High Intensity Objects (%) [7]: 39%
Population Membrane Permeable-Phenotype (%) [7]: 7%
Population Mitochondria Different-Phenotype (%) [7]: 40%
Population Mitotic Cells (%) [7]: 32%
Population Normal (%) [7]: 60%
Population Pyknosed Nuclei (%) [7]: 29%
Population Tubulin-Different-Phenotype (%) [7]: 63%
Total Cell Count [7]: 193
Population Apoptotic (%) [8]: 87%
Population Fragmented Nuclei (%) [8]: 14%
Population Healthy Nuclei (%) [8]: 64%
Population Hoechst High Intensity Objects (%) [8]: 7%
Population Membrane Permeable-Phenotype (%) [8]: 72%
Population Mitochondria Different-Phenotype (%) [8]: 98%
Population Mitotic Cells (%) [8]: 12%
Population Normal (%) [8]: 92%
Population Pyknosed Nuclei (%) [8]: 20%
Population Tubulin-Different-Phenotype (%) [8]: 98%
Total Cell Count [8]: 65
Population Apoptotic (%) [9]: 45%
Population Fragmented Nuclei (%) [9]: 43%
Population Healthy Nuclei (%) [9]: 36%
Population Hoechst High Intensity Objects (%) [9]: 14%
Population Membrane Permeable-Phenotype (%) [9]: 11%
Population Mitochondria Different-Phenotype (%) [9]: 2%
Population Mitotic Cells (%) [9]: 54%
Population Normal (%) [9]: 85%
Population Pyknosed Nuclei (%) [9]: 19%
Population Tubulin-Different-Phenotype (%) [9]: 47%
Total Cell Count [9]: 142
Population Apoptotic (%) [10]: 66%
Population Fragmented Nuclei (%) [10]: 44%
Population Healthy Nuclei (%) [10]: 52%
Population Hoechst High Intensity Objects (%) [10]: 11%
Population Membrane Permeable-Phenotype (%) [10]: 5%
Population Mitochondria Different-Phenotype (%) [10]: 1%
Population Mitotic Cells (%) [10]: 33%
Population Normal (%) [10]: 88%
Population Pyknosed Nuclei (%) [10]: 2%
Population Tubulin-Different-Phenotype (%) [10]: 55%
Total Cell Count [10]: 120
Population Apoptotic (%) [11]: 81%
Population Fragmented Nuclei (%) [11]: 28%
Population Healthy Nuclei (%) [11]: 50%
Population Hoechst High Intensity Objects (%) [11]: 48%
Population Membrane Permeable-Phenotype (%) [11]: 2%
Population Mitochondria Different-Phenotype (%) [11]: 46%
Population Mitotic Cells (%) [11]: 18%
Population Normal (%) [11]: 51%
Population Pyknosed Nuclei (%) [11]: 22%
Population Tubulin-Different-Phenotype (%) [11]: 78%
Total Cell Count [11]: 193
Population Apoptotic (%) [12]: 56%
Population Fragmented Nuclei (%) [12]: 27%
Population Healthy Nuclei (%) [12]: 52%
Population Hoechst High Intensity Objects (%) [12]: 55%
Population Membrane Permeable-Phenotype (%) [12]: 3%
Population Mitochondria Different-Phenotype (%) [12]: 48%
Population Mitotic Cells (%) [12]: 44%
Population Normal (%) [12]: 44%
Population Pyknosed Nuclei (%) [12]: 19%
Population Tubulin-Different-Phenotype (%) [12]: 72%
Total Cell Count [12]: 281

COc1cccc2cc(-c3nc([C@H]4CC[C@H](C(=O)O)CC4)n4ncnc(N)c34)[nH]c12 [OSI-027]
Population Apoptotic (%) [1]: 58%
Population Fragmented Nuclei (%) [1]: 47%
Population Healthy Nuclei (%) [1]: 40%
Population Hoechst High Intensity Objects (%) [1]: 28%
Population Membrane Permeable-Phenotype (%) [1]: 5%
Population Mitochondria Different-Phenotype (%) [1]: 0%
Population Mitotic Cells (%) [1]: 41%
Population Normal (%) [1]: 71%
Population Pyknosed Nuclei (%) [1]: 11%
Population Tubulin-Different-Phenotype (%) [1]: 7%
Total Cell Count [1]: 382
Population Apoptotic (%) [2]: 57%
Population Fragmented Nuclei (%) [2]: 68%
Population Healthy Nuclei (%) [2]: 22%
Population Hoechst High Intensity Objects (%) [2]: 26%
Population Membrane Permeable-Phenotype (%) [2]: 25%
Population Mitochondria Different-Phenotype (%) [2]: 18%
Population Mitotic Cells (%) [2]: 42%
Population Normal (%) [2]: 73%
Population Pyknosed Nuclei (%) [2]: 9%
Population Tubulin-Different-Phenotype (%) [2]: 31%
Total Cell Count [2]: 98
Population Apoptotic (%) [3]: 72%
Population Fragmented Nuclei (%) [3]: 28%
Population Healthy Nuclei (%) [3]: 56%
Population Hoechst High Intensity Objects (%) [3]: 12%
Population Membrane Permeable-Phenotype (%) [3]: 2%
Population Mitochondria Different-Phenotype (%) [3]: 2%
Population Mitotic Cells (%) [3]: 27%
Population Normal (%) [3]: 87%
Population Pyknosed Nuclei (%) [3]: 14%
Population Tubulin-Different-Phenotype (%) [3]: 0%
Total Cell Count [3]: 281
Population Apoptotic (%) [4]: 20%
Population Fragmented Nuclei (%) [4]: 65%
Population Healthy Nuclei (%) [4]: 26%
Population Hoechst High Intensity Objects (%) [4]: 31%
Population Membrane Permeable-Phenotype (%) [4]: 18%
Population Mitochondria Different-Phenotype (%) [4]: 12%
Population Mitotic Cells (%) [4]: 80%
Population Normal (%) [4]: 68%
Population Pyknosed Nuclei (%) [4]: 8%
Population Tubulin-Different-Phenotype (%) [4]: 6%
Total Cell Count [4]: 88
Population Apoptotic (%) [5]: 53%
Population Fragmented Nuclei (%) [5]: 36%
Population Healthy Nuclei (%) [5]: 50%
Population Hoechst High Intensity Objects (%) [5]: 33%
Population Membrane Permeable-Phenotype (%) [5]: 7%
Population Mitochondria Different-Phenotype (%) [5]: 1%
Population Mitotic Cells (%) [5]: 46%
Population Normal (%) [5]: 66%
Population Pyknosed Nuclei (%) [5]: 12%
Population Tubulin-Different-Phenotype (%) [5]: 5%
Total Cell Count [5]: 302
Population Apoptotic (%) [6]: 16%
Population Fragmented Nuclei (%) [6]: 68%
Population Healthy Nuclei (%) [6]: 22%
Population Hoechst High Intensity Objects (%) [6]: 34%
Population Membrane Permeable-Phenotype (%) [6]: 6%
Population Mitochondria Different-Phenotype (%) [6]: 13%
Population Mitotic Cells (%) [6]: 83%
Population Normal (%) [6]: 65%
Population Pyknosed Nuclei (%) [6]: 8%
Population Tubulin-Different-Phenotype (%) [6]: 13%
Total Cell Count [6]: 103
Population Apoptotic (%) [7]: 75%
Population Fragmented Nuclei (%) [7]: 23%
Population Healthy Nuclei (%) [7]: 64%
Population Hoechst High Intensity Objects (%) [7]: 17%
Population Membrane Permeable-Phenotype (%) [7]: 6%
Population Mitochondria Different-Phenotype (%) [7]: 0%
Population Mitotic Cells (%) [7]: 24%
Population Normal (%) [7]: 82%
Population Pyknosed Nuclei (%) [7]: 12%
Population Tubulin-Different-Phenotype (%) [7]: 0%
Total Cell Count [7]: 282
Population Apoptotic (%) [8]: 33%
Population Fragmented Nuclei (%) [8]: 60%
Population Healthy Nuclei (%) [8]: 34%
Population Hoechst High Intensity Objects (%) [8]: 33%
Population Membrane Permeable-Phenotype (%) [8]: 17%
Population Mitochondria Different-Phenotype (%) [8]: 11%
Population Mitotic Cells (%) [8]: 66%
Population Normal (%) [8]: 66%
Population Pyknosed Nuclei (%) [8]: 6%
Population Tubulin-Different-Phenotype (%) [8]: 11%
Total Cell Count [8]: 75

Source: ChEMBL document CHEMBL4689842, “EUbOPEN Chemogenomics Library wave 1” (2021)
